The values below come from ChEMBL document CHEMBL4402603, “Structure-Activity Relationship of SPOP Inhibitors against Kidney Cancer” (J Med Chem, 2020).

Active and inactive are the calls of the source. The calls are words filed in the database; no cut-off is given here.

One may read the inhibition as the percentage by which the read-out fell short of the control. In general, IC50 refers to the concentration that gives 50% inhibition. By ΔTm is commonly meant the change in melting temperature against a reference sample.

In assay [1] the target is Speckle-type POZ protein (Homo sapiens) (UniProt O43791). Description: Inhibition of SPOP signalling in human A498 cells assessed as reduction in ERK phosphorylation at 0.5 to 10 uM incubated for 12 hrs by Western blot analysis. It counts as cell-based. The gist of the method: (§1)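 Cells exposed 12 hr to inhibitor at graded concentrations, RIPA lysates normalized by BCA. 12% SDS-PAGE, nitrocellulose transfer, milk block, primary antibody at 4 °C overnight, HRP secondary, ECL. GAPDH loading control.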
In general terms: A western blot detects proteins with antibodies after separation by electrophoresis.

Assay [2] has the same target. Description: Inhibition of SPOP signalling in human OS-RC2 cells assessed as reduction in ERK phosphorylation at 0.5 to 15 uM incubated for 12 hrs by Western blot analysis. Type of assay: cell-based. The gist of the method:
as §1

Assay [3] deals with A498. Kind of assay: Antiproliferative activity against human A498 cells assessed as reduction in cell viability at 30 uM incubated for 72 hrs by MTT assay relative to control. It counts as functional. The note with it: A498, 72 h. In outline:
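MTT read-out. Cells seeded at 1,000-2,200/well, grown 12 hr at 37 °C, then compound added for 72 hr. MTT for 4 hr, formazan dissolved in DMSO, absorbance at 490 nm. Untreated-cell OD taken as 100% proliferation; inhibition reported at 30 μM.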
A general note: Formazan colour is commonly taken as a measure of viable cells.

Assay [4] addresses Speckle-type POZ protein (Homo sapiens) (UniProt O43791). Description: Inhibition of SPOP signalling in human A498 cells assessed as effect on total AKT level at 0.5 to 10 uM incubated for 12 hrs by Western blot analysis. It counts as cell-based. In outline:
as §1

A short description of assay [5]: Selectivity index, ratio of IC50 for human A549 to IC50 for human A498 cells.
The subject of the next assay is A549. Description: Cytotoxicity against human A549 cells assessed as reduction in cell viability incubated for 72 hrs by MTT assay. It counts as cell-based. The note with it: A549, 72 h. In outline: (§2)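 Cells maintained in DMEM/10% FBS at 37 °C, 5% CO2. Cell proliferation quantified by MTT after 72 hr compound exposure, A490 read. Untreated cells = 100%. Mean ± SD, n = 3.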

The test system of another assay is Hs 766. Kind of assay: Cytotoxicity against human Hs766T cells assessed as reduction in cell viability incubated for 72 hrs by MTT assay. The note with it: Hs 766, 72 h. Type of assay: cell-based. The gist of the method: as §2
The target of assay [6] is T1, Speckle-type POZ protein/PTEN (Homo sapiens) (UniProt P60484+O43791). Description: Inhibition of SPOP/PTEN interaction in human HEK293T cells assessed as reduction in SPOP level incubated for 12 hr by co-immunoprecipitation based Western blot analysis.
The target in assay [7] is Speckle-type POZ protein (Homo sapiens) (UniProt O43791). Kind of assay: Inhibition of SPOP signalling in human OS-RC2 cells assessed as reduction in AKT phosphorylation at 0.5 to 15 uM incubated for 12 hrs by Western blot analysis. Type of assay: cell-based. The gist of the method: as §1
A short description of assay [8]: Selectivity index, ratio of IC50 for human H1299 to IC50 for human A498 cells.
Assay [9] addresses Speckle-type POZ protein (Homo sapiens) (UniProt O43791). Kind of assay: Inhibition of SPOP signalling in human OS-RC2 cells assessed as effect of PTEN mRNA expression at 1 to 10 uM incubated for 12 hrs by qRT-PCR analysis. It counts as cell-based. For orientation: Real-time PCR tracks product formation cycle by cycle.
Assay [10] has the same target. Description: Inhibition of SPOP signalling in human A498 cells assessed as accumulation of PTEN incubated for 12 hrs by Western blot analysis. It counts as cell-based. In outline: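 Cells treated with SPOP inhibitor at different concentrations for 12 hr, lysed in RIPA, protein by BCA. Samples run on 12% SDS-PAGE, blotted to nitrocellulose, primary antibody overnight at 4 °C, HRP secondary, ECL detection. GAPDH loading control. Triplicate experiments.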

The subject of assay [11] is A498. Description: Inhibition of colony formation in human A498 cells at 1 to 5 uM incubated for 12 days by crystal violet dye based assay. It counts as functional, cell-based. The gist of the method:
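Cells seeded at 1,000/well, grown 12 days at 37 °C, 5% CO2, medium renewed every 3 days. Fixed with 10% acetic acid/10% methanol for 15 min, stained with 1% crystal violet for 10 min.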

In a further assay the test system is NCI-H1299. Kind of assay: Cytotoxicity against human H1299 cells assessed as reduction in cell viability incubated for 72 hrs by MTT assay. The note with it: NCI-H1299, 72 h. Type of assay: cell-based. In outline: as §2
The target of assay [12] is T1, Speckle-type POZ protein/PTEN (Homo sapiens). Kind of assay: Inhibition of SPOP/PTEN interaction in human OS-RC2 cells assessed as increase in SPOP level at 1 to 50 uM incubated for 20 mins by DARTS based Western blot analysis. Type of assay: cell-based. The gist of the method:
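DARTS. Lysates of 1×10⁶ cells in TNC buffer, 120 μg per tube, incubated with compound at 0, 1, 5, 10 or 50 μM for 20 min at rt. Pronase digestion 10 min at rt (1:1000 for A498, 1:2000 for OS-RC-2), stopped with protease inhibitors, then SPOP western blot. Triplicate experiments.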

For assay [13], the target named is Speckle-type POZ protein (Homo sapiens) (UniProt O43791). Description: Binding affinity to recombinant N-terminal GST/His-tagged SPOP (unknown origin) MATH binding domain expressed in Escherichia coli BL21 (DE3) assessed as change in melting temperature at 1 fold compound by SYPRO Orange dye based differential scanning fluorimetry (reference value: -1.7 degreeC).

Assay [14] can be described thus: Selectivity index, ratio of IC50 for human U251 to IC50 for human A498 cells.

Speckle-type POZ protein (Homo sapiens), sequence (O43791 whole entry, the tested form may be a part): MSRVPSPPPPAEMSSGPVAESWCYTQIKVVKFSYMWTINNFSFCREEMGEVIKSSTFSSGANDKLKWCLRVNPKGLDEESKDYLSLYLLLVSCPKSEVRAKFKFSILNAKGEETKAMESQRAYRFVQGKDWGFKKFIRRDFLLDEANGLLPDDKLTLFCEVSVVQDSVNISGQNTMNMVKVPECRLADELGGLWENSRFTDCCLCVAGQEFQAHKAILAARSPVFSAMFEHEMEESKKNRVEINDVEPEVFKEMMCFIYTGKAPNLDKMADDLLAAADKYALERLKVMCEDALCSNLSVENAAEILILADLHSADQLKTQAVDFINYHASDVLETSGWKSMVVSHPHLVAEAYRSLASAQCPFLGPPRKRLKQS
T1 sequence (O43791 whole entry, looked up): as the sequence (O43791 whole entry, the tested form may be a part) above
T1 sequence (P60484 whole entry, looked up): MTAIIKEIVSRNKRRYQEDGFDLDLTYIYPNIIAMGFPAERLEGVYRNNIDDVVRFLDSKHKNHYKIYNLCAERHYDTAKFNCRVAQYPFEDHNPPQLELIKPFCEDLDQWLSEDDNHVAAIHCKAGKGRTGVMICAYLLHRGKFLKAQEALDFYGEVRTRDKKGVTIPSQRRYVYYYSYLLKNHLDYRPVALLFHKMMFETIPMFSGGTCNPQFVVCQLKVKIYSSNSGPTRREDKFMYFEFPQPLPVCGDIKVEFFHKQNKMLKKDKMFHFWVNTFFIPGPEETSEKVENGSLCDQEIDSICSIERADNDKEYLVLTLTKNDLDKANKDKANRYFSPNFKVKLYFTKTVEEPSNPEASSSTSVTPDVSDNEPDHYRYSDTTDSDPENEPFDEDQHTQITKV

For the compound `Cc1cccn2c(=O)c3cc(C(=O)NCCN4CCN(C)CC4)c(=N)n(CCc4cccs4)c3nc12`, the inhibition entry (in assay [1]; in assay [2]; in assay [7]; in the assay with A498 [11]; in assay [12]) was “Active” throughout. Also, in the assay on A498 [3], the inhibition at 30 µM is 85%. Besides, the inhibition result in assay [4] and in [9] was “inactive” throughout. Further, the “Ratio IC50” value in assay [5], in assay [8] and in [14] was greater than 5 each time. Moreover, the values for the IC50 with A549, in the assay on Hs 766 and with NCI-H1299 were 16.2 µM, 14.5 µM and 10.7 µM, respectively. The inhibition entry in assay [6] and in [10] was “Dose-dependent effect” in each case. Further, the ΔTm in assay [13] was 2.7 °C.
